Legend:
Rtt109 = conditions: ref [14], [20]; cited from earlier work
Rtt109-Vps75 [1] = target: T1, Rtt109-Vps75 (Saccharomyces cerevisiae, UniProt Q07794); test: Rtt109-Vps75 HAT reaction-rate assay with H3n21 peptide, released CoA quantified; type: biochemical; conditions: for Vmax, acetyl-CoA titration: 50 nM Rtt109-Vps75, 15 µM H3n21
T1 sequence (Q07794 1-436): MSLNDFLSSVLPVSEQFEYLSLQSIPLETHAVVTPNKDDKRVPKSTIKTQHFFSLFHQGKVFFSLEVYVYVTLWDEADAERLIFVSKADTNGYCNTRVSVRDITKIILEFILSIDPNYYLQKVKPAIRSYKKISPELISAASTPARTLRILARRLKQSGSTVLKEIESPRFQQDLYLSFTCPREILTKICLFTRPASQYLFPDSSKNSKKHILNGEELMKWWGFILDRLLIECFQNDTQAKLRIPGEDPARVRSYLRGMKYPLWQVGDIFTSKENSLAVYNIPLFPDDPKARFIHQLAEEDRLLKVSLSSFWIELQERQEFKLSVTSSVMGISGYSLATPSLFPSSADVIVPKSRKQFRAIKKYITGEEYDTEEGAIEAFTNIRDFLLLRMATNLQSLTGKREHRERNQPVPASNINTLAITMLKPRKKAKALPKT
T1 sequence (P53853 1-264 partner): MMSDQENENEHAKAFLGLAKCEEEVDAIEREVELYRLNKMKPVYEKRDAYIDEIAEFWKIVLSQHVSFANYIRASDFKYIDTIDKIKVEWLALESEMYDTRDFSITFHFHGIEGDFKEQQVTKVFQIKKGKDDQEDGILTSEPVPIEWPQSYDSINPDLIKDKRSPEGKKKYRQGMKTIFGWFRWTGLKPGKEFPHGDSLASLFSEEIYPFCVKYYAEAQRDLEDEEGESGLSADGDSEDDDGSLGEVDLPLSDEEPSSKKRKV

Rtt109-Vps75 [2] = target: T1, Rtt109-Vps75; test: Single-point HAT reactions, CoA formed by the end of a 30-minute reaction; type: biochemical; conditions: data not shown
Rtt109-Vps75 [3] = target: T1, Rtt109-Vps75; test: HAT-ELISA of H3K56 acetylation on; type: biochemical; conditions: 500 nM compound, 50 nM Rtt109, 50 nM Vps75, 30 min, 30°C
C. albicans [4] = test: Cellular levels of H3K56ac; type: cell-based; conditions: data not shown
Saccharoyces cerevisiae [5] = test: Sensitivity to the DNA damaging agent camptothecin; type: cell-based; conditions: data not shown
p300 [6] = target: T2, p300 (Homo sapiens, UniProt Q09472); test: p300 HAT reaction-rate assay with H3n21 peptide; type: biochemical, mammalian
T2 sequence (Q09472 whole entry, species assumed): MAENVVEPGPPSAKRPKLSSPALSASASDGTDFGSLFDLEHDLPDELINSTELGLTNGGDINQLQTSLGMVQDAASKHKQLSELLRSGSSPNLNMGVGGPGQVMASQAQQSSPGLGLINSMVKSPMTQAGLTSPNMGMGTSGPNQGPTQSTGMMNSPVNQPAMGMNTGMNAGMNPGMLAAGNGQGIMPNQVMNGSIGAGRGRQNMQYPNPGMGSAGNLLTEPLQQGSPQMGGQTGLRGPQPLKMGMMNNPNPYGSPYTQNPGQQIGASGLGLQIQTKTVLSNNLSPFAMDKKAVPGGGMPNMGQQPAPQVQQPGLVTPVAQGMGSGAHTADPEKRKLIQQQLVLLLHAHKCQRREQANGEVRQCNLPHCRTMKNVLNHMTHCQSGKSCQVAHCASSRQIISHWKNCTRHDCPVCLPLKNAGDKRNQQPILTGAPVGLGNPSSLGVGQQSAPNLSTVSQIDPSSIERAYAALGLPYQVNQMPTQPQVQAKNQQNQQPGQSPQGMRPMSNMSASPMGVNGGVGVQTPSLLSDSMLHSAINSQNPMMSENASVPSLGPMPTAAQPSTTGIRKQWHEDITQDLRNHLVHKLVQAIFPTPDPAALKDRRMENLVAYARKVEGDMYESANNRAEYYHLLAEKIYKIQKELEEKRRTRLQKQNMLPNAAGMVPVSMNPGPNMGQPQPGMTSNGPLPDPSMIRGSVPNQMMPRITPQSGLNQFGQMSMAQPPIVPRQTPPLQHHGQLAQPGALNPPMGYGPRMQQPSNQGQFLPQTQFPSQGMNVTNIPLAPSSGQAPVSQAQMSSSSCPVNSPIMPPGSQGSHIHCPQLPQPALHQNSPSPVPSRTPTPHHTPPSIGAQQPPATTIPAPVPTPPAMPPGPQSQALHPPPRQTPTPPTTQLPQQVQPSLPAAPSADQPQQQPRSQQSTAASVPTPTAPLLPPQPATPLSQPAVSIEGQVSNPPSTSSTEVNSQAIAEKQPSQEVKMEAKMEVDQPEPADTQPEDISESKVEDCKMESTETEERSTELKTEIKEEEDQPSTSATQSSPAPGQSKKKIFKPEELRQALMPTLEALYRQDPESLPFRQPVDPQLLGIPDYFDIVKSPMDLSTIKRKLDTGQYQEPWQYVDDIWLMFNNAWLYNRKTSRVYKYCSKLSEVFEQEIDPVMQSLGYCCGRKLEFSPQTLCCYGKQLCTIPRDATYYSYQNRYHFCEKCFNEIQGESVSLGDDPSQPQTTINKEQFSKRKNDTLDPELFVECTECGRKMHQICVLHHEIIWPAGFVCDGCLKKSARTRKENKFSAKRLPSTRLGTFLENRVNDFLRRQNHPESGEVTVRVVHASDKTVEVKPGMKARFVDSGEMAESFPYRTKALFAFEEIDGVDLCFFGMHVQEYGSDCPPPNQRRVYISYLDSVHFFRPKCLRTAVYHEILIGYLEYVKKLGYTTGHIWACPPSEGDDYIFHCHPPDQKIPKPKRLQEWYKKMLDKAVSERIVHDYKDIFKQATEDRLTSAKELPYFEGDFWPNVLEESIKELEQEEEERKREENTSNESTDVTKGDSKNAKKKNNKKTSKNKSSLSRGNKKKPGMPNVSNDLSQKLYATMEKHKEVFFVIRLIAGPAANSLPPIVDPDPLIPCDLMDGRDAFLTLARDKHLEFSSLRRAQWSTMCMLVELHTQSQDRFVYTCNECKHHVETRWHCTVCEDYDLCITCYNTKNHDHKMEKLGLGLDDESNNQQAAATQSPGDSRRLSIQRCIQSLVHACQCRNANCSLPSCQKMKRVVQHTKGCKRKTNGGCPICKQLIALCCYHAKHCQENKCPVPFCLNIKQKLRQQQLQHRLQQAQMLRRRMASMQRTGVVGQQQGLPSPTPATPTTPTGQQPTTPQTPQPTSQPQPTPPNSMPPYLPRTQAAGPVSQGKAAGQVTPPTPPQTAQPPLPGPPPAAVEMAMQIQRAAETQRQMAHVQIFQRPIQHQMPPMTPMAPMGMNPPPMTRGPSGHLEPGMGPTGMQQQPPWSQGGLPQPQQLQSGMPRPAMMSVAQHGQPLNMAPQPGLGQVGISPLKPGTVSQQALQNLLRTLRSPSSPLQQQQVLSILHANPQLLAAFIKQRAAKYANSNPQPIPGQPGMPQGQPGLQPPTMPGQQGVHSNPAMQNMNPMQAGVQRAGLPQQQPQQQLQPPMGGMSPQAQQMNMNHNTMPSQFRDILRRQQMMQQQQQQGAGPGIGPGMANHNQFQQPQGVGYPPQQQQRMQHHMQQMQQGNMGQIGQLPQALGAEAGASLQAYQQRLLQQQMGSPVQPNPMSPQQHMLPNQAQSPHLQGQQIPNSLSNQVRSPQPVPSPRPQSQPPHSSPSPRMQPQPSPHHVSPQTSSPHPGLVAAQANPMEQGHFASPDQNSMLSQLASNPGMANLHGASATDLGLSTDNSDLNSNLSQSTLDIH
How it was run: (§1)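 Enzyme: 3.1 µg/ml (61 nM) Gcn5 or 15 µg/ml p300, with 15 µM H3n21 peptide. Enzyme and peptide pre-incubated with DMSO or test compound for 5 min at 30°C. Reactions started with 30 µM acetyl-CoA. Released CoA quantified every 2 min over the first 10 min. Rate derived by linear regression of product versus time. Compound capped at 100 µM. For p300, single-point assays were also run at 0.5–2 µM compound.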

Rtt109-Vps75 [7] = target: T1, Rtt109-Vps75; test: Dialysis and time-course tests of tight binding to Rtt109-Vps75; type: biochemical
p300 [8] = target: T2, p300; test: HAT-ELISA on; type: biochemical, mammalian; conditions: 500 nM compound, 15 µg/ml p300
Rtt109/Asf1 = Rtt109/Asf1 (Saccharomyces cerevisiae, UniProt Q07794); test: HAT-ELISA of H3K56 acetylation on; type: biochemical; conditions: 500 nM compound, 50 nM Rtt109, 400 nM Asf1N, 30 min, 30°C
How it was run: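 Reaction mix: 50 nM Rtt109, 400 nM Asf1N and […] (H3-H4)2 tetramers, pre-incubated 5 min with DMSO or 500 nM test compound. Started with 15 µM acetyl-CoA, with water as the no-substrate control, then incubated 30 min at 30°C. H3K56ac detected by ELISA with H3K56ac-specific rabbit antiserum. Signal normalised to DMSO plus acetyl-CoA.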

C. albicans [9] = test: Sensitivity to the DNA damaging agent camptothecin; type: cell-based; conditions: data not shown
Saccharoyces cerevisiae [10] = test: Cellular levels of H3K56ac; type: cell-based; conditions: data not shown
Gcn5 = Gcn5 (Saccharomyces cerevisiae, UniProt Q03330); test: Gcn5 HAT reaction-rate assay with H3n21 peptide; type: biochemical
Chain of Gcn5 (Q03330 whole entry): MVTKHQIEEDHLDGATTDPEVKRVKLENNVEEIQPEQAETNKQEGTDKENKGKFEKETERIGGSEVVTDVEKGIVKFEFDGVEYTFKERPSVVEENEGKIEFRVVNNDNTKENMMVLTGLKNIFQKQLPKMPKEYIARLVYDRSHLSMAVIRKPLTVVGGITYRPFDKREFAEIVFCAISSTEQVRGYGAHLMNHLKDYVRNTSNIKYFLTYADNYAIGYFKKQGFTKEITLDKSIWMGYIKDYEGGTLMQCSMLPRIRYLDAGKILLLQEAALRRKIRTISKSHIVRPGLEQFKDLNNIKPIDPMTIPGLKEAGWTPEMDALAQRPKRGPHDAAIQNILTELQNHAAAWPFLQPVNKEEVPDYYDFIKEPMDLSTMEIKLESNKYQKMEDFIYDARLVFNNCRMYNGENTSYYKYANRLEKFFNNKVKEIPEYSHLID
How it was run: as §1

[11] = Solubility limit in HAT assays; type: physicochemical; conditions: not tested above 100 µM

Structure (SMILES): CC(=O)N[C@@H](CCCCNC(=O)CSCCNC(=O)CCNC(=O)[C@H](O)C(C)(C)COP(=O)(O)OP(=O)(O)OC[C@H]1O[C@@H](n2cnc3c(N)ncnc32)[C@H](O)[C@@H]1OP(=O)(O)O)C(N)=O [Lys-CoA]
- effect on Rtt109 catalysis (Rtt109): do not affect Rtt109 catalysis

Structure (SMILES): CCC1(c2ccccc2)NC(=O)N(CC(=O)N(C)Cc2c(F)cccc2Cl)C1=O (stereo not shown) [SAR9]
- effect on reaction rates, dose response (Rtt109-Vps75 [1]; 100 nM – 1 µM compound, 50 nM Rtt109-Vps75): minimal inhibition even at the highest concentration tested
- inhibition of acetylation by Rtt109-Vps75 in single-point HAT reactions (Rtt109-Vps75 [2]): not as potent as compound 1

Structure (SMILES): CCCC1(c2ccccc2)NC(=O)N(CC(=O)N(C)Cc2c(F)cccc2Cl)C1=O (stereo not shown) [compound 1, N-[(2-chloro-6-fluorophenyl)methyl]-2-(2,5-dioxo-4-phenyl-4-propylimidazolidin-1-yl)-N-methylacetamide]
- inhibition of H3K56 acetylation by Rtt109-Vps75 (Rtt109-Vps75 [3]): inhibited acetylation
- effect on cellular levels of H3K56ac (C. albicans [4]): have not observed that compound 1 is able to affect
- effect on sensitivity to camptothecin (Saccharoyces cerevisiae [5]): have not observed that compound 1 is able to affect
- inhibition of p300 in single point enzyme assay (p300 [6]; 0.5 – 2 µM compound): without inhibiting p300
- enzyme reaction rate remaining, p300 (p300 [6]; compound up to 100 µM, 15 µg/ml p300): ≥ 80 % activity
- inhibition of HAT activity of p300 (p300 [6]; dose response up to 100 µM): did not significantly inhibit
- time course of inhibition (Rtt109-Vps75 [7]; 1 µM Rtt109-Vps75 with 1.0 µM compound 1, incubated 0-60 minutes on ice): the degree of inhibition increased during the entire 60 minutes
- mode of inhibition (Rtt109-Vps75 [7]; from substrate titrations, dialysis and enzyme-concentration dependence): tight or perhaps irreversible inhibitor
- inhibition of p300 HAT activity on (H3-H4)2 tetramers (p300 [8]): no inhibitory effect
- inhibition of H3K56 acetylation by Rtt109/Asf1 (Rtt109/Asf1): inhibited acetylation
- preference for inhibition of Rtt109 over p300 and Gcn5 (Rtt109-Vps75 [1]): greater than two order of magnitude preference
- Vmax, acetyl-CoA titration (Rtt109-Vps75 [1]; 30 µM compound 1): 1.46 ± 0.08 nM/s
- Vmax, acetyl-CoA titration (Rtt109-Vps75 [1]; 60 µM compound 1): 0.68 ± 0.09 nM/s
- inhibition of Rtt109-Vps75 in single point enzyme assay (Rtt109-Vps75 [1]; 0.5 – 2 µM compound): inhibited Rtt109
- effect on sensitivity to camptothecin (C. albicans [9]): have not observed that compound 1 is able to affect
- effect on cellular levels of H3K56ac (Saccharoyces cerevisiae [10]): have not observed that compound 1 is able to affect
- enzyme reaction rate remaining, Gcn5 (Gcn5; compound up to 100 µM, 61 nM Gcn5): ≥ 80 % activity
- inhibition of HAT activity of Gcn5 (Gcn5; dose response up to 100 µM): did not significantly inhibit
- solubility in assay [11]: solubility limitations
